Measurements published in ChEMBL document CHEMBL4411297, “Discovery, synthesis and anti-atherosclerotic activities of a novel selective sphingomyelin synthase 2 inhibitor” (Eur J Med Chem, 2019).
Activity calls are given as the source filed them. No cut-off for these calls is given here.

Columns and labels:
[1] = species: Homo sapiens; experiment: Selectivity ratio of IC50 for purified SMS1 (unknown origin) to IC50 for purified SMS2 (unknown origin)
[2] = tested on: BMDM; experiment: Induction of cytosolic IkappaBalpha […] in LPS-stimulated C57BL/6J mouse bone marrow derived macrophages preincubated for 17 hrs followed by LPS-stimulation and measured after 6 hrs by Western blot analysis; format: functional, cell-based
Outline: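 Bone marrow-derived macrophages from femurs of 8-week-old male C57BL/6J mice, preincubated with a range of concentrations for 17 h, then stimulated with 1 µg/ml LPS. Cells lysed in RIPA buffer with protease inhibitors. Western blot probed for IκBα with β-actin as loading control, ECL detection. Mean ± SD, n = 7.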

[3] = tested on: BMDM; experiment: Inhibition of LPS-induced MCP1 production in C57BL/6J mouse bone marrow derived macrophages at 6.25 to 50 uM preincubated for 17 hrs followed by LPS-stimulation and measured after 6 hrs by ELISA; format: functional, cell-based
Outline: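 Mouse bone marrow-derived macrophages exposed to a range of inhibitor concentrations for 17 h, then LPS 50 ng/ml for 6 h; IL-6 and MCP-1 in culture medium quantified by ELISA. Mean ± SD, n = 7.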

[4] = Dose normalized AUC (0 to 8 hrs) in C57BL/6J mouse at 100 mg/kg/day, ig by HPLC-MS/MS analysis; format: ADME, organism-based; conditions: in vivo, po
Outline: (§1)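 Male C57BL/6J mice, six to eight weeks old, about 20 g, fasted 12 h with free water. Given a single intragastric dose of 25, 50 or 100 mg/kg in 10% DMSO/30% PEG-100/0.9% NaCl. Blood taken retro-orbitally at 5 min to 8 h. Plasma protein-precipitated with methanol plus internal standard, then HPLC-MS/MS on a C18 column. Noncompartmental analysis, n = 6.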

[5] = Cmax in C57BL/6J mouse at 100 mg/kg/day, ig by HPLC-MS/MS analysis; format: ADME, organism-based; set-up: dose 100 mg/kg/day, route intragastric; conditions: in vivo, po; outline: as §1
[6] = AUC (0 to 8 hrs) in C57BL/6J mouse at 50 mg/kg/day, ig by HPLC-MS/MS analysis; format: ADME, organism-based; set-up: time < 8 hr, dose 50 mg/kg/day, route intragastric; conditions: in vivo, po; outline: as §1
[7] = AUC (0 to infinity) in C57BL/6J mouse at 50 mg/kg/day, ig by HPLC-MS/MS analysis; format: ADME, organism-based; set-up: dose 50 mg/kg/day, time infinity, route intragastric; conditions: in vivo, po; outline: as §1
[8] = MRT (0 to infinity) in C57BL/6J mouse at 50 mg/kg/day, ig by HPLC-MS/MS analysis; format: ADME, organism-based; conditions: in vivo, po
Outline: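 Male C57BL/6J mice (6–8 weeks, ~20 g), fasted 12 h, given a single intragastric dose of 25, 50 or 100 mg/kg in 10% DMSO/30% PEG/0.9% NaCl. Retro-orbital blood at 5 min to 8 h; plasma protein-precipitated with methanol plus internal standard, assayed by LC-MS/MS; noncompartmental analysis. Mean ± SD, n = 6.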

[9] = AUC (0 to 8 hrs) in C57BL/6J mouse at 25 mg/kg/day, ig by HPLC-MS/MS analysis; format: ADME, organism-based; set-up: dose 25 mg/kg/day, time < 8 hr, route intragastric; conditions: in vivo, po; outline: as §1
[10] = AUC (0 to infinity) in C57BL/6J mouse at 25 mg/kg/day, ig by HPLC-MS/MS analysis; format: ADME, organism-based; set-up: dose 25 mg/kg/day, time infinity, route intragastric; conditions: in vivo, po; outline: as §1
[11] = Half life in C57BL/6J mouse at 25 mg/kg/day, ig by HPLC-MS/MS analysis; format: ADME, organism-based; conditions: in vivo, po; outline: as §1
[12] = Apparent oral clearance in C57BL/6J mouse at 25 mg/kg/day, ig by HPLC-MS/MS analysis; format: ADME, organism-based; conditions: in vivo; outline: as §1
[13] = tested on: Mus musculus; experiment: Effect on plasma ALT level in apoE knockout mouse fed with western-type diet at 12.5 to 40 mg/kg/day, ig for 7 weeks; format: ADME, organism-based; conditions: in vivo, po, 1176 h
Outline: (§2)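 ApoE KO mice on Western-type diet, dosed by gavage at 12.5 or 40 mg/kg/day for 7 weeks, n = 10. Blood collected at 20 weeks of age. Plasma SM measured by a previously reported method. ALT and AST read on an automated biochemical analyzer.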

[14] = tested on: Mus musculus; experiment: Anti-atherosclerotic activity in apoE knockout mouse fed with western-type diet assessed as reduction in liver SMS activity at 40 mg/kg/day, ig for 7 weeks relative to control; format: functional; set-up: scale not given: the % may be the effect or the level left
Outline: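 ApoE KO mice on Western-type diet, dosed by gavage at 12.5 or 40 mg/kg/day for 7 weeks, n = 10. Liver homogenized at 200 mg/ml in 50 mM Tris-HCl pH 7.4, 1 mM EDTA, 250 mM sucrose. C6-NBD-ceramide and DMPC added, incubated at 37 °C, quenched with ethanol. Product read by TLC or HPLC, relative to vehicle.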

[15] = tested on: Mus musculus; experiment: Anti-atherosclerotic activity in apoE knockout mouse fed with western-type diet assessed as reduction in plasma SM level at 12.5 mg/kg/day, ig for 7 weeks relative to control; format: functional; set-up: scale not given: the % may be the effect or the level left; outline: as §2
[16] = tested on: Mus musculus; experiment: Anti-atherosclerotic activity in apoE knockout mouse fed with western-type diet assessed as reduction in plasma SM level at 40 mg/kg/day, ig for 7 weeks relative to control; format: functional; set-up: scale not given: the % may be the effect or the level left; outline: as §2
[17] = tested on: Mus musculus; experiment: Anti-atherosclerotic activity in apoE knockout mouse fed with western-type diet assessed as reduction in CD4+/CD8+ cell ratio at 40 mg/kg/day, ig for 7 weeks by flow cytometric analysis relative to control; format: functional; set-up: scale not given: the % may be the effect or the level left
Outline: (§3)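 ApoE KO mice started at 8 weeks old on Western-type diet for 6 weeks. Then dosed by gavage daily with vehicle, 12.5 or 40 mg/kg for 7 weeks with the diet continued, 10 mice per group. Blood single-cell suspensions stained with antibodies in PBS and analysed by flow cytometry. Mean ± SD, n = 5.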

[18] = tested on: Mus musculus; experiment: Anti-atherosclerotic activity in apoE knockout mouse fed with western-type diet assessed as reduction in CD11b+/Ly6C++/Ly6G+ dendritic cells at 12.5 mg/kg/day, ig for 7 weeks by flow cytometric analysis relative to control; format: functional; set-up: scale not given: the % may be the effect or the level left; outline: as §3
[19] = tested on: Mus musculus; experiment: Anti-atherosclerotic activity in apoE knockout mouse fed with western-type diet assessed as reduction in lesions in whole aorta at 12.5 to 40 mg/kg/day, ig for 7 weeks by oil-red O staining-based assay relative to control; format: functional, organism-based
Outline: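 ApoE KO mice fed Western-type diet, then given 12.5 or 40 mg/kg/day by gavage in 30% PEG-400/10% DMSO/0.9% NaCl for 7 weeks. Aortic root: H&E-stained 4 µm sections, mean lesion area from 6 sections per animal. Whole aorta: en face Oil Red O staining, percentage of area stained. Compared with vehicle, n = 10.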

[20] = molecular target: T1, Phosphatidylcholine:ceramide cholinephosphotransferase 2 (Mus musculus) (UniProt Q9D4B1); experiment: Inhibition of SMS2 in C57BL/6J mouse bone marrow derived macrophages after 17 hrs
T1 sequence (whole entry): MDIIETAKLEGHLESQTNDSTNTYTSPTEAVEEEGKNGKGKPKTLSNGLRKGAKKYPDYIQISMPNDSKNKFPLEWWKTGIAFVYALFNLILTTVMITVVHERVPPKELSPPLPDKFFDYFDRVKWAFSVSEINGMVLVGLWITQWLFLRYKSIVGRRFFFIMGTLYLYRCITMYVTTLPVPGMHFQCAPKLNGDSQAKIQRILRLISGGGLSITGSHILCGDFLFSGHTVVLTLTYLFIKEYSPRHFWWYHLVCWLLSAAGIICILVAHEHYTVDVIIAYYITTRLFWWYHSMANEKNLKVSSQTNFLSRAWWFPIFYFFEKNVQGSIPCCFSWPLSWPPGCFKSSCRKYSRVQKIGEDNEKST

- Ratio IC50 [1]: > 1400
- AUC/dose [4]: 0.13 µg·h/mL
- Cmax [5]: 14100 ng/mL
- AUC at 8 h [6]: 6260 ng·h/mL
- AUC(0-inf) [7]: 6790 ng·h/mL
- MRT inf [8]: 2.28 h
- AUC at 8 h [9]: 1990 ng·h/mL
- AUC(0-inf) [10]: 2360 ng·h/mL
- half-life [11]: 3.22 h
- CL/F [12]: 188 mL/min
- inhibition [20]: Dose-dependent effect
Structure (SMILES): CCc1ccccc1COc1ccccc1C(=O)Nc1cccnc1
- Activity [2]: Dose-dependent effect
- inhibition [3]: Active
- Activity [13]: Non-Toxic
- Activity [14]: 39%
- Activity [15]: 25%
- Activity [16]: 41%
- Activity [17]: 37%
- Activity [18]: 16%
- Activity [19]: Dose-dependent effect
